These results are taken from ChEMBL document CHEMBL5705901, “Exploiting selective BCL-2 family inhibitors to dissect cell survival dependencies and define improved strategies for cancer therapy” (Sci Transl Med, 2015).

In data set [1] the test system is MOLT-4. The data set is described as follows: Induction of apoptosis in human MOLT-4 cells assessed as increase in annexin V positive cells upto 500 nM incubated for 24 hrs by Annexin V staining based analysis. The class given is functional, cell-based. The essentials: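 Molt-4 cells were preincubated for 1 h with or without Z-VAD-fmk (75 μM), then treated for 24 h with increasing concentrations. Phosphatidylserine exposure was measured by annexin V staining. Values are the mean of triplicate experiments ± SD.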

The subject of data set [2] is NCI-H747. The data set is described as follows: Antitumor activity against human NCI-H747 cells xenografted in po dosed SCID-bg mouse assessed as tumor growth delay relative to control. Type of data set: functional. The procedure, abridged: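 Tumor volume-based endpoints. TGD = 100(T/C − 1), where T and C are the median times for the treated and control groups to reach 1 cm3. Groups were five mice for NCI-H747 and OVCAR-5 and eight for NCI-H358. Docetaxel was given intravenously and the test agent orally.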

In data set [3] the test system is NCI-H747. The data set is described as follows: Synergistic antitumor activity against human NCI-H747 cells xenografted in po dosed SCID-bg mouse assessed as maximum tumor growth inhibition in presence of docetaxel relative to control. The class given is functional. The essentials:
(§1)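 Xenografts dosed with oral inhibitor plus intravenous docetaxel. TGImax = 100(1 − Tv/Cv), from mean treated and control tumor volumes; TGD = 100(T/C − 1), from median times to reach 1 cm3. Group size 5 mice (NCI-H747, A549-FP3, EBC-1, OVCAR-5), 8 (NCI-H358), 10 (NCI-H1650).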
(Xenograft models place foreign cells or tissue in a host animal.)

The test system of data set [4] is EBC-1. The data set is described as follows: Antitumor activity against human EBC-1 cells xenografted in po dosed SCID-bg mouse assessed as maximum tumor growth inhibition relative to control. Type of data set: functional.
The test system of data set [5] is EBC-1. The data set is described as follows: Antitumor activity against human EBC-1 cells xenografted in po dosed SCID-bg mouse assessed as tumor growth delay relative to control. The class given is functional.
The subject of data set [6] is OVCAR-5. As to the kind of experiment: Synergistic antitumor activity against human OVCAR-5 cells xenografted in po dosed SCID mouse assessed as maximum tumor growth inhibition in presence of docetaxel relative to control. Type of data set: functional. The essentials:
as §1

For data set [7], the system named is MDA-MB-231. The data set is described as follows: Synergistic antiproliferative activity against human MDA-MB-231 cells assessed as reduction in cell viability by measuring bliss sum score incubated for 72 hrs in presence of docetaxel by CellTiter-Glo cell vaibility assay. Type of data set: functional.
Data set [8] concerns MDA-MB-231. As to the kind of experiment: Synergistic antiproliferative activity against LC3 positive human MDA-MB-231 cells assessed as reduction in cell viability by measuring bliss sum score incubated for 72 hrs in presence of docetaxel by CellTiter-Glo cell vaibility assay. The class given is functional. (ATP-based viability assays read luminescence as a measure of living cells.)

The test system of data set [9] is DU-4475. The data set is described as follows: Synergistic antiproliferative activity against human DU-4475 cells assessed as reduction in cell viability by measuring bliss sum score incubated for 72 hrs in presence of docetaxel by CellTiter-Glo cell vaibility assay. Type of data set: functional.
Data set [10] relates to Hs-578T. As to the kind of experiment: Synergistic antiproliferative activity against human Hs-578T cells assessed as reduction in cell viability by measuring bliss sum score incubated for 72 hrs in presence of docetaxel by CellTiter-Glo cell vaibility assay. The class given is functional.
Data set [11] deals with SK-MES-1. As to the kind of experiment: Synergistic antiproliferative activity against human SK-MES-1 cells assessed as reduction in cell viability by measuring bliss sum score incubated for 72 hrs in presence of docetaxel by CellTiter-Glo cell vaibility assay. The class given is functional.
Data set [12] concerns NCI-H1299. As to the kind of experiment: Synergistic antiproliferative activity against human NCI-H1299 cells assessed as reduction in cell viability by measuring bliss sum score incubated for 72 hrs in presence of docetaxel by CellTiter-Glo cell vaibility assay. Type of data set: functional.
In data set [13] the test system is NCI-H838. As to the kind of experiment: Synergistic antiproliferative activity against human NCI-H838 cells assessed as reduction in cell viability by measuring bliss sum score incubated for 72 hrs in presence of docetaxel by CellTiter-Glo cell vaibility assay. The class given is functional.
For data set [14], the system named is MDA-MB-468. As to the kind of experiment: Induction of apoptosis in human MDA-MB-468 cells assessed as accumulation of cells with sub-G0-G1 DNA content at 1 uM incubated for 48 hrs in presence of docetaxel by flow cytometric analysis. Type of data set: functional, cell-based.
In data set [15] the test system is MDA-MB-231. As to the kind of experiment: Induction of apoptosis in LC3 positive human MDA-MB-231 cells assessed as accumulation of cells with sub-G0-G1 DNA content at 1 uM incubated for 48 hrs in presence of docetaxel by flow cytometric analysis. The class given is functional, cell-based.
Data set [16] has as its system HCC1937. The data set is described as follows: Induction of apoptosis in human HCC1937 cells assessed as accumulation of cells with sub-G0-G1 DNA content at 1 uM incubated for 48 hrs in presence of docetaxel by flow cytometric analysis. Type of data set: functional, cell-based. In general terms: A flow cytometer gives signals particle by particle.
Data set [17] can be described thus: Inhibition of granulocyte colony formation in human bone marrow cells at 0.1 to 20 uM incubated for 14 to 16 days in presence of docetaxel by light microscopic analysis. The class given is toxicity, cell-based. To be noted: bone marrow cell, dose lower 0.1 µM, time lower 14 day, dose upper 20 µM, time upper 16 day. The procedure, abridged:
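Human bone marrow granulocyte colony-forming assay in semisolid medium, increasing inhibitor concentrations ± 5 nM docetaxel; colonies counted by light microscopy after 14 days; triplicate means with SD; combinations compared with docetaxel alone by Student's t test.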

Activity calls are given as the source filed them. The rule behind the calls is not given here.

In the case of `Cc1c(-c2ccc(N3CCc4cccc(C(=O)Nc5nc6ccccc6s5)c4C3)nc2C(=O)O)cnn1CC12CC3CC(CC(C3)C1)C2`, the result in data set [1] was Active. The Activity in data set [2] was determined as 33%; in data set [5], 22%. Besides, the TGI is 84% in [3], 52% in data set [4] and 57% in data set [6].

Turning to `CN(C)CC#Cc1ccc(OCCCc2sc(N3CCc4cccc(C(=O)Nc5nc6ccccc6s5)c4C3)nc2C(=O)O)c(F)c1` [A-1155463], the Activity_index worked out at 277 in data set [7]; 305 in data set [8]; 229 in data set [9]; 62 in data set [10]; 152 in [11]; 302 in data set [12]. Also, the Activity_index in data set [13] came out at 128.

Consider `CC1(C)CCC(c2ccc(Cl)cc2)=C(CN2CCN(c3ccc(C(=O)NS(=O)(=O)c4ccc(N[C@H](CCN5CCOCC5)CSc5ccccc5)c(S(=O)(=O)C(F)(F)F)c4)cc3)CC2)C1` [NAVITOCLAX], for which the outcome in data set [14], in [15] and in [16] was Active. Moreover, the Activity result in data set [17] is “Toxic”.

Broadly, the TGI is the reduction of tumour growth relative to the control group.
